Experimental data collected from several papers.
Each line is one published result; the experiments were not run side by side.
Target: Mitogen-activated protein kinase 11 (MAPK11, Homo sapiens, UniProt Q15759)

Cc1ccc(NC(=O)c2ccc(C)c(C(F)(F)F)c2)cc1C#Cc1nn(C2CCC(O)CC2)c2ncnc(N)c12 (centres unmarked)  remaining signal (cell-free assay; 10 µM): -2%
Cc1sc(C(=O)NC2COC2)cc1-n1cc(NC(=O)Nc2c(F)cccc2Cl)cn1  remaining activity (enzyme activity, inhibitor; 10 µM): 94.3%
CNCc1ccccc1-c1csc([C@H](C)Nc2nc(C)nc3cc(OC)c(OC)cc23)c1  remaining binding (cell-free assay, competition with immobilised ligand; 1 µM): 100%
CCN(CC)c1ccc(C2=NNC(=O)CC2C)cc1[N+](=O)[O-] (centres unmarked)  remaining activity (enzyme activity, inhibitor; 10 µM): 97%
O=C1Nc2ccc(Cl)cc2C1=Cc1cc(Cl)c(O)c(Cl)c1  remaining signal (cell-free assay; 0.5 µM): 99.2%
N#CC1c2c([nH]c3c(Cl)c(Cl)ccc23)C(=O)NC12CCCCC2 (racemic)  ΔTm (thermal stability, DSF; 10 µM): -0.1 °C
CC(C)(C)c1nc(-c2cccc(NS(=O)(=O)c3c(F)cccc3F)c2F)c(-c2ccnc(N)n2)s1  remaining activity (enzyme activity, inhibitor, radiometric; 1 µM): 104%
Cc1cc(-n2nc(Cc3cc(F)cc(C(F)(F)F)c3)nc2C)ccc1C(N)=O  remaining binding (cell-free assay, competition with immobilised ligand; 1 µM): 90%
CN1CCC2(CC1)NC(=O)c1c(c3ccc(Cl)c(Cl)c3n1C)C2C#N (racemic)  ΔTm (thermal stability, DSF; 10 µM): 0.4 °C
O=C1NC(=O)c2cc(Nc3ccc(F)cc3)c(Nc3ccc(F)cc3)cc21  remaining signal (cell-free assay; 0.5 µM): 94.6%
O=C(Nc1ccc(Oc2ccc(F)cc2)cc1)N1CCc2ncccc2[C@H]1c1ccc(F)cc1  remaining binding (cell-free assay, competition with immobilised ligand; 1 µM): 100%
CNCc1ccc(-c2cc(-c3nc(-c4ccc(S(=O)(=O)C(C)C)cc4)cnc3N)on2)cc1  inhibition (enzyme activity, inhibitor; 0.4 µM): 2%
Cn1c2c(Cl)c(Cl)ccc2c2cn[nH]c(=O)c21  ΔTm (thermal stability, DSF; 10 µM): 0.1 °C
Cc1ccc(Nc2nccc(N(C)c3ccc4c(C)n(C)nc4c3)n2)cc1S(N)(=O)=O  inhibition (enzyme activity, inhibitor; 0.3 µM): -6%
FC(F)c1nc2ccccc2n1-c1nc(N2CCOCC2)nc(N2CCOCC2)n1  remaining activity (enzyme activity, inhibitor; 10 µM): 95%
COc1cc2ncnc(Nc3ccc(Oc4ccccc4)cc3C)c2cc1OC  inhibition (enzyme activity, inhibitor; 1 µM): 5%
Oc1cccc(-c2nc(N3CCOCC3)c3oc4ncccc4c3n2)c1  remaining signal (cell-free assay; 0.5 µM): 103%
c1ccc(CNc2nc(N3CCOc4ccccc43)nc3c2CCCC3)cc1  inhibition (target engagement in cells, inhibitor, chemoproteomics; 20 mM): -9.7%
O=C(NCCCC1CCCCC1)c1ccc(CNC(=O)c2cnn(-c3ccccc3)c2C(F)(F)F)cc1  remaining binding (cell-free assay, competition with immobilised ligand; 0.1 µM): 100%
COc1cccc2c(NCc3ccccc3)nc(-n3c(N)nc4ccccc43)nc12  inhibition (target engagement in cells, inhibitor, chemoproteomics; 20 mM): -9.6%
Cc1cc(NC(=O)c2cccc3cc(-c4cccc5[nH]nc(N)c45)ccc23)ccc1F  activity vs control (enzyme activity, inhibitor; 0.1 µM): 69%
Cn1nc(C(=O)NCc2ccc(C(=O)O)cc2)cc1-c1ccc2[nH]ccc2c1  remaining binding (cell-free assay, competition with immobilised ligand; 0.1 µM): 86%
CC/C(=N\NC(=O)NCc1cccc(O)c1)c1ccc(O)c(C)c1O  inhibition (enzyme activity, inhibitor; 0.1 µM): 0.5%
O=C(O)[C@H]1[C@H](Cn2nnc3ccccc3c2=O)CC[C@@H]1C(=O)c1ccc(OCCC2CCOCC2)cc1  remaining binding (cell-free assay, competition with immobilised ligand; 1 µM): 78%
Cn1c2c(c3ccc(Cl)c(Cl)c31)C(C#N)C1(CCCCC1)NC2=O (racemic)  ΔTm (thermal stability, DSF; 10 µM): 0.1 °C
COc1ccc2c(O[C@@H]3C[C@H]4C(=O)N[C@]5(C(=O)O)CC5/C=C\CCCCC[C@H](NC(=O)OC5CCCC5)C(=O)N4C3)cc(-c3csc(NC(=O)C(C)C)n3)nc2c1C (some centres unmarked)  remaining binding (cell-free assay, competition with immobilised ligand; 1 µM): 100%
CCN(CC)CCNC(=O)c1c(C)[nH]c(/C=C2\C(=O)Nc3ccc(F)cc32)c1C  inhibition (enzyme activity, inhibitor; 10 µM): 3%
CCCS(=O)(=O)Nc1ccc(F)c(C(=O)c2c[nH]c3ncc(-c4ccc(Cl)cc4)cc23)c1F  inhibition (enzyme activity, inhibitor; 1 µM): < 10%
COc1cc(Nc2cnc(C#N)c(O[C@H](C)CN(C)C)n2)ncc1-c1cnn(C)c1  remaining activity (enzyme activity, inhibitor, radiometric; 10 µM): 92%
Cn1c2c(Cl)c(Cl)ccc2c2cc(N)[nH]c(=O)c21  ΔTm (thermal stability, DSF; 10 µM): 1.8 °C
NS(=O)(=O)c1cc(NC(=O)Cc2ccccc2)ccc1Oc1cccc(Cl)c1  remaining binding (cell-free assay, competition with immobilised ligand; 1 µM): 100%
O=C(CSc1nc2nccnc2c(=O)n1CCc1ccccc1)Nc1nccs1  inhibition (enzyme activity, inhibitor; 10 µM): 5%
CNc1cccc2cc(C(=O)Nc3ccc(C(=O)O)cc3)c(=O)[nH]c12  inhibition (enzyme activity, inhibitor; 10 µM): -2.4%
C[S+]([O-])c1ccc(-c2nc(-c3ccncc3)c(-c3ccc(F)cc3)[nH]2)cc1 (centres unmarked)  remaining signal (cell-free assay; 0.5 µM): 68.9%
Cn1c2c(c3ccc(Cl)c(Cl)c31)C(C#N)C1(CCOCC1)NC2=O (centres unmarked)  ΔTm (thermal stability, DSF; 10 µM): 0.4 °C
Cc1ccc(C(=O)Nc2ccc(CN3CCN(C)CC3)c(C(F)(F)F)c2)cc1C#Cc1cnc2cccnn12  remaining activity (enzyme activity, inhibitor; 23.5 nM): 63%
O=C(Nc1cnn(-c2csc(C(=O)NC3COC3)c2)c1)Nc1c(F)cccc1Cl  remaining activity (enzyme activity, inhibitor; 5 µM): 91.7%
Nc1nc(Nc2ccccc2)sc1C(=O)c1c(F)cccc1F  remaining activity (enzyme activity, inhibitor; 10 µM): 12%
